LANA DNA inh: inhibitors of KSHV LANA C-terminal domain DNA binding; MBP-C-LANA/FAM-LBS DNA binding, fluorescence polarization; actives 0.078% (n = 340,000); AID 504423; inhibition, % at 9 µM;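 active = highest replicate inhibition at or above 60% at 9 µM, even if other replicates fall short; inactive = all replicates below 60% inhibition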;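 also: 0% = neutral control wells and 100% = 4 µM acridine orange control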
Keap1 Nrf2 FP: inhibitors of human Keap1-Nrf2 protein-protein interaction; Q14145; Keap1 Kelch-Nrf2 peptide fluorescence polarization, 1536-well; AID 504523; actives 0.15% (n = 340,000); inhibition, % at 9.4 µM; in the data active = inhibition above about 12%;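 also: human Keap1 Kelch domain with fluorescein labeled Nrf2 9mer peptide probe; 0% = neutral control wells and 100% = peptide positive control; higher means more block of Keap1 binding to Nrf2 peptide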
DDE Tn6 FP inh: inhibitors of Tn6 peptide binding to human fibrin DD(E) | P02675 | Fibrin DD(E) TRITC-Tn6 fluorescence polarization displacement | inhibition, % at 8.3 µM | actives 0.21% (n = 370,000);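 active = inhibition above a per-campaign cutoff: mean of compounds within control limits plus 3 SD, cut at about 15% in these data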;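 also: 0% = median of all compound wells on the plate and 100% = blocking peptide control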
Target sequence (P02675 whole entry, looked up): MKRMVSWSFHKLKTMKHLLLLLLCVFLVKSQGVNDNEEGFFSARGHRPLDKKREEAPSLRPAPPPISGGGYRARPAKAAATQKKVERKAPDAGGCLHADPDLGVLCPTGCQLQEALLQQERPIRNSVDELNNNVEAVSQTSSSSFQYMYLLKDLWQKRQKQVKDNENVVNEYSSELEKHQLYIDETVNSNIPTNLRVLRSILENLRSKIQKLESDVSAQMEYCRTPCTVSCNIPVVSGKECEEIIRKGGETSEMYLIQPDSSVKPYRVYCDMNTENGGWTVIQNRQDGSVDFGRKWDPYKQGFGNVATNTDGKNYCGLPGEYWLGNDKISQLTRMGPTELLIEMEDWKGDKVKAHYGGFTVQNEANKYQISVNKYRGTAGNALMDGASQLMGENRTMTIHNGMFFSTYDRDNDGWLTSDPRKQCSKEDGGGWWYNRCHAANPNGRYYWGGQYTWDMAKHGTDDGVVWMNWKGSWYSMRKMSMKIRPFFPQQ
Tn7 DDE FP: disrupts Tn7 cyclic peptide binding to fibrin D-Dimer-E complex | FP displacement of FITC-Tn7 peptide from fibrin DD(E); 0% = median of compound wells per plate | actives 0.13% (n = 370,000) | P02675 | inhibition, % at 8.3 µM;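 active = inhibition above the mean of compounds falling within the control limits plus 3 SD of them, cut at about 14% in these data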;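 also: 0% = plate median of compound wells and 100% = 10 µM Aha-Tn7 peptide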
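Assay system: human fibrin DD(E) protein / Input: 2 µM fibrin DD(E) / Benchmarks: high control of 10 µM Aha-Tn7 peptide / Measured by: fluorescence polarization of the labelled Tn7 tracer / Medium: Tris buffer with calcium and detergent, pH 7.8 / Timing: 10 min compound pre-incubation, 3 h probe incubation at room temperature / Repeats: one replicate per compound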
Rtt109 HAT inh: blocks Candida albicans Rtt109/Vps75 acetyltransferase activity. Q5AAJ8. purified Rtt109/Vps75, ThioGlo CoA-SH fluorescence, 4 h. inhibition, % at 34.9 µM. actives 0.16% (n = 330,000);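 active = inhibition of at least 50% in every replicate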
Numbers without * were called inactive; . = not tested or not shown; ! = not active in a repeat. A selection: hits, their analogues and other compounds. The true share with any hit is near 0.6%.

SMILES	LANA DNA inh	Keap1 Nrf2 FP	DDE Tn6 FP inh	Tn7 DDE FP	Rtt109 HAT inh
COc1cc2c(cc1NC(=O)CSc1nnc(-c3cnccn3)n1-c1ccc(C)cc1)oc1ccccc12	.	.	-7	2	.
Cc1c(Cl)cccc1NC(CC(=O)c1ccccc1)C(=O)O (stereo unspecified)	0	-4	7	4	70*
Cc1ccc2c(c1)-c1c(cnn1CC(=O)NCCc1cccc(F)c1)CO2	.	.	-3	4	.
Cc1ccc2sc(NNC(=O)C3=COCCO3)nc2c1C	0	1	0	1	59*
O=C(CSc1nnc(-c2ccccn2)n1-c1ccccc1)c1ccc2c(c1)OCO2	.	.	2	0	.
COc1nc(OC)nc(N2CCC(C(=O)N(C)Cc3ccco3)CC2)n1	.	.	7	2	.
Cc1cc(C)cc(C(=O)OCCN2CCN(C3CN(Cc4cn(Cc5ccccc5F)nn4)S(=O)(=O)C3)CC2)c1 (stereo unspecified)	.	.	4	2	.
S=C1NC2(CCCCC2)Cc2ccccc21	-1	-2	2	-8	51*
CN1c2ccc(-c3cccc(F)c3)cc2[C@H]2[C@H](CCN2S(=O)(=O)c2cccc(F)c2)[C@H]1CO	.	.	-2	2	.
CN(c1ccccc1)S(=O)(=O)c1ccc(Cl)c(C(=O)Nc2nc3ccccc3[nH]2)c1	-1	0	3	1	-9
COc1ccc(C(=O)NNC(=O)c2ccncc2)cc1	0	-5	-3	-6	65*
CC(/C=C1\SC(=S)N(CCCC(=O)Nc2ccc(C(=O)O)cc2)C1=O)=C\c1ccccc1	85*	-3	-2	6	-3
O=C1NC(c2ccc(Br)cc2)Nc2ccccc21 (stereo unspecified)	107*	-6	-13	1	8
CN1C(=O)c2cc(NC(=O)C3CCCCC3)ccc2OC[C@H]2O[C@@H](CC(=O)NC3CCCC3)CC[C@H]21	.	.	1	-1	.
COc1ccc(C#CCN(Cc2ccc(OC)cc2OC)C(N)=NC(=O)CCc2ccccc2)cc1	.	.	-4	1	.
CN1CCN(CCCN2c3ccccc3Sc3ccc(Cl)cc32)CC1	-2	3	6	6	53*!
COC(=O)c1ccc(COC(=O)C(NC(=O)Cc2ccccc2)C(C)C)cc1 (stereo unspecified)	0	-4	-4	0	1
CCN1C(=O)CC(N2CCC(C(=O)N3CCOCC3)CC2)C1=O (stereo unspecified)	1	0	7	16*	4
O=C(CSc1nc2ccccc2[nH]1)NC1CCCC1	2	-2	1	-5	-3
O=C(O)C(Cc1ccccc1)N1C(=O)/C(=C/c2ccccc2)SC1=S (stereo unspecified)	-1	1	-2	-8	53*
COc1cc(C2NC(=O)C(C#N)=C(S)N2c2ccccc2)ccc1OC(C)C (stereo unspecified)	0	0	-2	-6	122*
Clc1ccc(OCc2nnc(-c3ccccc3Br)o2)c(Cl)c1	1	-2	42*	-9	3
CC1(C)CC2(CC(c3ccc(F)cc3)c3ccc(O)cc3O2)NC(=S)N1 (stereo unspecified)	1	5	-1	-3	1
OCCOCCn1c(C(CO)Nc2nc(-c3cccc(Br)c3)cs2)nc2ccccc21 (stereo unspecified)	-1	0	-4	3	-15
COc1cc2ccccc2cc1C(=O)Nc1ccc(Br)cn1	-2	-3	3	-1	59*
SMILES	LANA DNA inh	Keap1 Nrf2 FP	DDE Tn6 FP inh	Tn7 DDE FP	Rtt109 HAT inh
COc1ccc(-n2c(=O)[nH]cc(C(=O)Nc3ccc4c(c3)OCCO4)c2=O)cc1OC	-1	-3	2	-2	9
C[N+]1(C)[C@H]2CC[C@H]1CC(OC(=O)C(O)c1ccccc1)C2 (stereo partly specified)	.	.	0	1	.
COC(=O)C1CN(Cc2ccccc2)CCS(=O)(=O)N1Cc1ccc(C)cc1 (stereo unspecified)	.	.	7	1	.
CC(C)C[C@@H]1CN=C(N)N1C[C@@H]1CCCN1C[C@H](C)N1C[C@@H](Cc2ccccc2)N(CCc2ccc(Cl)c(Cl)c2)C1=N	1	3	.	.	75*
O=C1OCc2ccc(NC(=O)C3CC3)cc21	84*	2	4	7	20
O=C(CCCN1C(=O)/C(=C/c2ccco2)SC1=S)Nc1ccccc1C(=O)O	66*	-3	-3	-3	19
COc1cc(CNCc2ccncc2)cc(OC)c1OC	3	-6	-7	4	-2
CCCCCCCCCCOC(=O)Cn1c(COc2ccc(OC)cc2)[n+](C)c2ccccc21	-2	6	.	.	84*!
COc1ccc(NS(=O)(=O)c2ccc3c(c2)[C@H]2C=CC[C@H]2[C@@H](c2ccc(C(=O)O)cc2)N3)cc1	113*	3	-10	1	27
COc1ccc(N2CCN(C(=O)CNC(=O)Cc3ccccc3)CC2)cc1	1	-1	-4	-4	53*
CCC1CCCCN1C(=O)n1ncc(C(O)(c2ccccc2)c2ccccc2)n1 (stereo unspecified)	.	.	-2	11	.
COC(=O)[C@H](CC(C)C)N(Cc1cn(Cc2ccc(C)cc2)nn1)S(=O)(=O)c1ccccc1Br	.	.	1	-7	.
O=C(NCc1cccs1)c1cc(-c2cccs2)on1	-1	-7	91*	6	-8
COC(=O)[C@]12C[C@H](CC(=O)NCc3ccc(OC)c(OC)c3)C(=O)N(Cc3ccc(Cl)cc3Cl)C1=C[C@H](C(C)C)O[C@@H]2C1CC1	.	.	-2	-1	.
COc1cc(-c2nnc(SCC(=O)OC3CCCCC3)o2)cc(OC)c1OC	1	-5	6	-5	59*
CC(C(=O)OCC(=O)c1ccc([N+](=O)[O-])cc1)N1C(=O)C2C3CCC(C3)C2C1=O (stereo unspecified)	2	-2	1	-4	108*
Cc1noc(C)c1-c1nc(CSc2ccccc2)no1	91*	-2	-2	7	1
CCCCCC[C@@H](CN(CCCC)S(C)(=O)=O)c1ccccc1	.	.	12	9	.
